Assay outcomes deposited in PubChem by Broad Institute.
In the library only some 3.5% were active in any assay of this set; here they are far more common.
MITF act: activators of MITF-driven TRPM1 promoter activity in SK-MEL-5 cells; activation, % at 12.5 µM; actives 0.75% (n = 300,000); SK-MEL-5 TRPM1-promoter luciferase, 24 h; % of positive control, neutral wells = 0;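 active = mean activation of at least 80% with every replicate also reaching 80%; inconclusive = mean reaches 80% but some replicate falls short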
Env fusion inh: blocks HIV Env-driven cell-cell fusion; actives 1.1% (n = 360,000); inhibition, % at 12.3 µM; HeLa-JRFL Env/CEM21 cell fusion, luciferase;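 active = mean replicate inhibition score of at least 50 and every replicate individually at or above 50; inconclusive = only one of the two criteria met; inactive = mean below 50 and not all replicates reaching 50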
ERAP1 inh: blocks human ERAP1 aminopeptidase activity. recombinant ERAP1, Leu-AMC fluorescence, 60 min. actives 0.15% (n = 340,000). inhibition, % at 10.7 µM. Q9NZ08. AID 652197;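 active = mean replicate inhibition of at least 30%, or all replicates individually reaching that 30% level; inactive = mean below 30% and not every replicate reaching it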
Target sequence (Q9NZ08 whole entry, looked up): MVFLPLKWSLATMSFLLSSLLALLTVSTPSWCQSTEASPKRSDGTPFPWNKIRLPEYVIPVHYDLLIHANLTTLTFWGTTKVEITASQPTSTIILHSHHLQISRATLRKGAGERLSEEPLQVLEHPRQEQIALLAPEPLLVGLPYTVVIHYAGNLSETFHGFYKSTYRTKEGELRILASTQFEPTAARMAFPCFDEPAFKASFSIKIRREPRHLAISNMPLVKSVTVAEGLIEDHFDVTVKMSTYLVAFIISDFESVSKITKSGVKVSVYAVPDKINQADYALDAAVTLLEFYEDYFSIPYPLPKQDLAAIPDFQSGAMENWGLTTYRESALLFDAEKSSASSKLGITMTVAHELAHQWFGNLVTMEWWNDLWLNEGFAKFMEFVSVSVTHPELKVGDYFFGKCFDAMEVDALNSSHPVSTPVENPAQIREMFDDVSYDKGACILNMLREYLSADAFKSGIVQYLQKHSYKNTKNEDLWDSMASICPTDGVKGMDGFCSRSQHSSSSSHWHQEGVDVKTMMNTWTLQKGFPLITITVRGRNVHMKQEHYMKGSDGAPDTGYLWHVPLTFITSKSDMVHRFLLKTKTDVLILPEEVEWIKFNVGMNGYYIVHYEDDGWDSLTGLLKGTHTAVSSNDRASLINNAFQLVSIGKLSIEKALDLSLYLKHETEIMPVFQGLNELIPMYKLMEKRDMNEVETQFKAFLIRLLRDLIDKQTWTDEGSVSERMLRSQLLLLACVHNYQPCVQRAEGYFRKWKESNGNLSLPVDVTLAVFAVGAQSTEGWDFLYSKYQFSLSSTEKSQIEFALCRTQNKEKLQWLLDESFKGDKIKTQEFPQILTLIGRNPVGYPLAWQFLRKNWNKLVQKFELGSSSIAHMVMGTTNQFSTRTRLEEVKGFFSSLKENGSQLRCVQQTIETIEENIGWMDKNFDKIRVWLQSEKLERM
Wnt act: activates Wnt/beta-catenin signaling in a reporter cell assay | activator, plate reader | actives 1.2% (n = 300,000) | activation, % at 9.35 µM; in the data active = activation above about 30%, passing the limit was not always enough; inconclusive = no clear call, values can overlap the other calls
esBAF inh: blocks esBAF chromatin remodeling in mouse ES cells; Bmi1-luciferase knock-in reporter, 24 h; 100% = twice the neutral-well signal; actives 2% (n = 350,000); reporter increase, % at 12.5 µM; in the data active = activation above about 40%; inconclusive = no clear call, values can overlap the other calls;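 note: a rise in the Bmi1 reporter signal indicates esBAF inhibition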
Cneo AK release: causes C. neoformans cell lysis; adenylate kinase release luminescence, 4 h; normalised: neutral wells 0, clomiphene wells 100; lysis activity, % at 15 µM; actives 0.2% (n = 360,000);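 active = mean lysis activity across replicates of at least 80%, whatever share of replicates individually reach that level; inactive = mean lysis activity below 80%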
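Signal: Adenylate kinase release luminescence | Assay system: Log-phase Cryptococcus neoformans yeast cells | Input: Cells at 5 × 10^6 per mL | Buffer or medium: Fresh YPD growth medium | Compound: Single dose | Schedule: Static 4 h at 37 °C with compound, 1 h detection | Controls: Clomiphene | Read-out: Luminescence rise reflecting yeast cell lysis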
Hits are given with their value; – = inactive; ? = inconclusive; · = not tested or not shown; ! = a repeat was not active.

SMILES | MITF act | Env fusion inh | ERAP1 inh | Wnt act | esBAF inh | Cneo AK release
COc1ccc(-c2nc3ccccc3[nH]2)cc1 | – | · | – | – | · | ·
Cc1cccc2cc(/C=N/Nc3ccc(C(=O)O)cc3)c(Cl)nc12 | 153 | – | – | 38 | · | ·
Cc1csc(NC(=O)Nc2cccc(Cl)c2)n1 | – | – | · | 49 | 88 | –
C[C@H](CO)N1C[C@H](C)[C@@H](CN(C)C(=O)Nc2cccc3ccccc23)Oc2ccc(NC(=O)CCCN(C)C)cc2C1=O | · | · | – | · | · | ·
O=C(C[C@H]1CC[C@H]2[C@@H](COC[C@H](O)CN2C(=O)c2ccccc2F)O1)NCc1ccc(Cl)c(Cl)c1 | · | – | · | · | – | –
CC(=O)c1cccc(OCc2cc(C(=O)N(C)Cc3cnccn3)no2)c1 | 96 | – | – | – | · | –
COc1ccnc(CSC(N)=Nc2ccc(F)cc2)c1 | – | – | · | · | 55.7 | –
C[C@H]1CCCCO[C@@H](CN(C)Cc2ccc3c(c2)OCO3)[C@@H](C)CN([C@@H](C)CO)C(=O)c2cc(NS(=O)(=O)c3ccccc3)ccc2O1 | · | – | – | · | – | –
CO[C@H]1CN(C)C(=O)c2ccc(NC(=O)c3ccc4c(c3)OCO4)cc2OC[C@H](C)NC[C@@H]1C | · | · | – | · | – | –
CO[C@@H]1CN(C)C(=O)c2ccc(NC(=O)c3ccccc3F)cc2OC[C@H](C)N(CC2CC2)C[C@@H]1C | · | – | – | · | – | –
Cc1ccc(NC(=O)C2CC(=O)N(c3ccc4c(c3)OCCO4)C2)nc1 (stereo unspecified) | – | – | – | – | · | –
C[n+]1ccccc1/C=C/c1ccc2ncccc2c1 | · | – | 40 | – | 71 | –
N#C/C(C(=O)NCc1ccccc1)=C1/N=C(NC(=O)c2ccco2)c2ccccc21 | – | – | – | – | 47.2 | –
CNC[C@@H]1Oc2ccc(NS(=O)(=O)c3ccc(Cl)cc3)cc2C(=O)N([C@H](C)CO)C[C@H]1C | · | · | – | · | – | 107.7
CCOC(=O)c1ccc(CC(=O)c2ccc(O)cc2O)o1 | – | · | · | · | 49 | ·
CN(C)c1ccc(N=Nc2ccc(S(N)(=O)=O)cc2)cc1 | – | – | – | 42.4 | – | –
COc1ccc(C(=O)/C=C/c2ccccc2F)c(OC(=O)c2ccc([N+](=O)[O-])cc2)c1 | – | – | · | 35.2 | – | –
COc1ccc(-c2n(Cc3ccccc3)c3ccccc3[n+]2Cc2ccccc2)cc1 | – | 70.3 | – | – | · | ·
COc1ccc(NC(=O)Nc2ccc3c(c2)C(=O)N([C@@H](C)CO)C[C@@H](C)[C@@H](CN(C)Cc2ccc(C(=O)O)cc2)OCCCC[C@H](C)O3)cc1 | · | – | – | · | – | –
C=CCn1c(SCC(N)=O)nc2scc(-c3ccc(C)o3)c2c1=O | – | – | – | 48 | · | –
O=S(=O)(N[C@H]1CC[C@H](CCn2cc(C3(O)CCCC3)nn2)O[C@H]1CO)c1ccccc1 | · | – | – | · | – | –
C[C@H](CO)N1C[C@H](C)[C@@H](CN(C)Cc2ccc(C(=O)Nc3ccccc3N)cc2)Oc2ccc(NC(=O)Cc3cn(C)c4ccccc34)cc2C1=O | · | · | – | · | – | –
CCCCCCOc1ccc(OC(=O)c2ccncc2)cc1 | – | 70 | – | – | · | –
CN1[C@@H]2c3ccc(C4=CCCCC4)c(=O)n3C[C@H]1[C@H](CO)[C@H]2C(=O)N1CCCCC1 | · | · | – | · | – | –
CC1=CC(=C2N=C(c3ccccc3)OC2=O)C=C(C)O1 | · | – | – | · | 64.0 | ·
SMILES | MITF act | Env fusion inh | ERAP1 inh | Wnt act | esBAF inh | Cneo AK release
CO[C@@H]1CN(C)C(=O)c2cc(NC(=O)c3ccccc3)ccc2OC[C@H](C)N(CC2CC2)C[C@@H]1C | · | – | · | · | – | –
COc1ccc(-c2nc(NC(=O)c3ccco3)sc2C)cc1 | · | – | – | – | 64.9 | –
CN(C)S(=O)(=O)c1ccc(C(=O)NCCOc2ccccc2)cc1 | – | – | · | 48 | · | –
Clc1ccccc1-c1nc(-c2ccncc2)no1 | – | – | – | 49! | – | –
CCCCn1nnc(NC(=O)c2cc3ccccc3o2)n1 | ? | · | · | · | 59.1 | –
COCCCNC(=O)/C(C#N)=C1\N=C(NC(=O)c2cccs2)c2ccccc21 | · | – | 54.5 | – | · | ·
C[C@H]1CN([C@@H](C)CO)C(=O)c2cc(NC(=O)CCN3CCOCC3)ccc2O[C@H]1CN(C)C | · | · | – | · | – | –
COc1ccc(-c2cc([N+](=O)[O-])ccc2OCC(=O)N(C)CC(=O)Nc2ccc(C)cc2)cc1 | – | 104 | – | – | – | –
COc1ccc(NC(=O)c2cnn(-c3ccccc3)c2C)cc1 | · | – | – | – | – | –
O=C(c1ccco1)N1CCN(Cc2ccc(F)cc2Cl)CC1 | – | – | – | – | 46 | –
CCNC(=O)C[C@@H]1CC[C@H]2[C@H](COc3ccc(NC(=O)c4ccc(C(F)(F)F)cc4)cc3C(=O)N2C)O1 | · | – | – | · | – | –
CNC[C@@H]1Oc2ccc(NS(=O)(=O)c3cccs3)cc2C(=O)N([C@H](C)CO)C[C@@H]1C | · | · | – | · | – | –
O=C(CC1CCCCC1)NCc1ccccn1 | · | – | · | – | – | –
CC(O)(c1ccccc1)c1nc(-c2cc3ccccc3o2)cs1 (stereo unspecified) | · | – | – | – | 49 | –
O=C(NCCN1CCCCC1)[C@H]1N[C@H]2c3ccc(-c4ccc(F)cc4)c(=O)n3C[C@H]2[C@@H]1CO | · | · | – | · | – | –
CC#CC(=O)N1CCCC(Cc2cccc(OC)c2)(C(=O)OCC)C1 (stereo unspecified) | – | – | – | – | 58.8 | –
C[C@@H]1CN([C@@H](C)CO)C(=O)c2cc(NS(=O)(=O)c3cccs3)ccc2O[C@@H](C)CCCCO[C@@H]1CN(C)C(=O)c1ccccc1 | · | – | – | · | – | –
Cc1ccccc1COC[C@H](CC(C)C)N1CCN(C(=O)c2cccc(C(F)(F)F)c2)CCC1=O | – | 72 | – | – | – | –
O=C(NCc1ccccn1)c1ccc(Cl)cc1Cl | – | · | · | · | 52.5 | ·
COc1ccc(NC(=O)CCNC(=O)c2ccco2)cc1S(=O)(=O)N(C)C | – | – | – | – | – | –
Nc1nc2ccccc2n1/N=C/c1cccnc1 | – | – | · | · | · | –
C[C@@H]1CN([C@@H](C)CO)C(=O)c2cc(C3=CCCC3)cnc2O[C@H]1CN(C)C(=O)c1ccc(F)cc1 | · | – | – | · | – | –
O=C(c1oc2ccccc2c1CSCc1ccccc1)N1CCN(c2ncccn2)CC1 | – | 56 | · | · | – | –
COc1ccc(C(CC(=O)Nc2cc([N+](=O)[O-])ccc2OC)c2ccccc2)cc1 (stereo unspecified) | – | 79 | – | – | · | –
COc1cc(NC(=O)c2ccco2)ccc1NC(=O)c1ccccc1Cl | – | · | · | · | – | –
SMILES | MITF act | Env fusion inh | ERAP1 inh | Wnt act | esBAF inh | Cneo AK release
CC(=O)C1(C)N(O)C(C)(C)C(c2ccco2)=[N+]1[O-] (stereo unspecified) | · | 58 | · | – | – | –
Cc1ccccc1S(=O)(=O)/N=C(/Nc1nc2ccccc2s1)c1ccccc1 | 98.2 | · | – | 53.0 | 62.5 | –
CCCCC[C@H](C)N1C[C@H](COCc2ccccc2)Oc2cc(N3CCC[C@H]3C(N)=O)ccc2S1(=O)=O | · | – | · | – | · | ·
Cc1cc(C)c2c(N)c(C(=O)Nc3ccc([N+](=O)[O-])cc3)sc2n1 | 101.3 | – | – | – | ? | –
O=C(Nc1cc(F)ccc1F)N[C@@H]1CC[C@@H](CCn2cc(C3CC3)nn2)O[C@H]1CO | · | – | – | · | – | –
CC1(C)CC(N2CCCC2)=CC(=[N+]2CCCC2)C1 | – | 59.4 | 63.5 | – | · | –
COc1ccc(C(=O)O/N=C(\N)c2ccc(OC)c(OC)c2)c(OC)c1 | – | · | · | · | 56 | –
Cc1cc(C)n2nc(-c3ccc(Br)cc3)cc2n1 | · | – | – | 45 | – | –
CC(C)C1COS(=O)(=O)NC1CC(=O)SC(C)(C)C (stereo unspecified) | – | – | – | – | – | –
S=c1[nH]nc(-c2ccncc2)n1/N=C/c1cn(-c2ccccc2)nc1-c1ccc(Cl)cc1 | · | – | – | 48 | · | –
